In ChEMBL document CHEMBL4689842, “EUbOPEN Chemogenomics Library wave 1” (2021):

Tested on: Fibroblast
Test: Multiplex assay against human fibroblast
Type: toxicity, cell-based
Method in brief: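 With compound added, live cells were imaged on a CQ1 microscope at 37°C and 5% CO2; staining with Hoechst33342, BioTracker Green Microtubule Cytoskeleton Dye, MitoTracker Red and Annexin V Alexa Fluor 680 had been done at seeding. The CellPathfinder machine-learning gating scheme split cells into Hoechst high-intensity objects or normal cells, normal cells into healthy, pyknosed or fragmented nuclei, and pyknosed cells into mitotic or apoptotic. The tubulin, mitochondrial-mass and membrane-permeability phenotypes are per cents of healthy-nucleus cells.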

[1] = 12 h, 1 µM, compound concentration 1 uM, replicate 1
[2] = 12 h, 1 µM, compound concentration 1 uM, replicate 2
[3] = 12 h, 10 µM, compound concentration 10 uM, replicate 1
[4] = 12 h, 10 µM, compound concentration 10 uM, replicate 2
[5] = 24 h, 1 µM, compound concentration 1 uM, replicate 1
[6] = 24 h, 1 µM, compound concentration 1 uM, replicate 2
[7] = 24 h, 10 µM, compound concentration 10 uM, replicate 1
[8] = 24 h, 10 µM, compound concentration 10 uM, replicate 2
[9] = 48 h, 1 µM, compound concentration 1 uM, replicate 1
[10] = 48 h, 1 µM, compound concentration 1 uM, replicate 2
[11] = 48 h, 10 µM, compound concentration 10 uM, replicate 1
[12] = 48 h, 10 µM, compound concentration 10 uM, replicate 2

Cc1cc(C)cc(-c2cnc3cc(Cl)c(-c4cccc(O)c4)cc3c2OCCCN)c1
Population Apoptotic (%) [1]: 44% | Population Fragmented Nuclei (%) [1]: 38% | Population Healthy Nuclei (%) [1]: 26% | Population Hoechst High Intensity Objects (%) [1]: 16% | Population Membrane Permeable-Phenotype (%) [1]: 38% | Population Mitochondria Different-Phenotype (%) [1]: 30% | Population Mitotic Cells (%) [1]: 55% | Population Normal (%) [1]: 83% | Population Pyknosed Nuclei (%) [1]: 36% | Population Tubulin-Different-Phenotype (%) [1]: 61% | Total Cell Count [1]: 60 | Population Fragmented Nuclei (%) [2]: 11% | Population Healthy Nuclei (%) [2]: 72% | Population Hoechst High Intensity Objects (%) [2]: 10% | Population Membrane Permeable-Phenotype (%) [2]: 2% | Population Mitochondria Different-Phenotype (%) [2]: 82% | Population Normal (%) [2]: 90% | Population Pyknosed Nuclei (%) [2]: 16% | Population Tubulin-Different-Phenotype (%) [2]: 56% | Total Cell Count [2]: 68 | Population Apoptotic (%) [3]: 33% | Population Fragmented Nuclei (%) [3]: 31% | Population Healthy Nuclei (%) [3]: 10% | Population Hoechst High Intensity Objects (%) [3]: 11% | Population Membrane Permeable-Phenotype (%) [3]: 53% | Population Mitochondria Different-Phenotype (%) [3]: 7% | Population Mitotic Cells (%) [3]: 66% | Population Normal (%) [3]: 88% | Population Pyknosed Nuclei (%) [3]: 57% | Population Tubulin-Different-Phenotype (%) [3]: 100% | Total Cell Count [3]: 135 | Population Apoptotic (%) [4]: 70% | Population Fragmented Nuclei (%) [4]: 16% | Population Healthy Nuclei (%) [4]: 32% | Population Hoechst High Intensity Objects (%) [4]: 8% | Population Membrane Permeable-Phenotype (%) [4]: 90% | Population Mitochondria Different-Phenotype (%) [4]: 95% | Population Mitotic Cells (%) [4]: 29% | Population Normal (%) [4]: 91% | Population Pyknosed Nuclei (%) [4]: 50% | Total Cell Count [4]: 60 | Population Apoptotic (%) [5]: 40% | Population Fragmented Nuclei (%) [5]: 54% | Population Healthy Nuclei (%) [5]: 22% | Population Hoechst High Intensity Objects (%) [5]: 21% | Population Membrane Permeable-Phenotype (%) [5]: 10% | Population Mitochondria Different-Phenotype (%) [5]: 10% | Population Mitotic Cells (%) [5]: 60% | Population Normal (%) [5]: 78% | Population Pyknosed Nuclei (%) [5]: 22% | Population Tubulin-Different-Phenotype (%) [5]: 20% | Total Cell Count [5]: 56 | Population Apoptotic (%) [6]: 62% | Population Fragmented Nuclei (%) [6]: 11% | Population Healthy Nuclei (%) [6]: 75% | Population Hoechst High Intensity Objects (%) [6]: 3% | Population Membrane Permeable-Phenotype (%) [6]: 2% | Population Mitochondria Different-Phenotype (%) [6]: 78% | Population Mitotic Cells (%) [6]: 37% | Population Normal (%) [6]: 96% | Population Pyknosed Nuclei (%) [6]: 13% | Population Tubulin-Different-Phenotype (%) [6]: 28% | Total Cell Count [6]: 66 | Population Apoptotic (%) [7]: 38% | Population Fragmented Nuclei (%) [7]: 28% | Population Healthy Nuclei (%) [7]: 16% | Population Hoechst High Intensity Objects (%) [7]: 12% | Population Membrane Permeable-Phenotype (%) [7]: 54% | Population Mitochondria Different-Phenotype (%) [7]: 4% | Population Mitotic Cells (%) [7]: 61% | Population Normal (%) [7]: 87% | Population Pyknosed Nuclei (%) [7]: 54% | Population Tubulin-Different-Phenotype (%) [7]: 90% | Total Cell Count [7]: 149 | Population Apoptotic (%) [8]: 93% | Population Fragmented Nuclei (%) [8]: 24% | Population Healthy Nuclei (%) [8]: 3% | Population Hoechst High Intensity Objects (%) [8]: 7% | Population Membrane Permeable-Phenotype (%) [8]: 50% | Population Mitochondria Different-Phenotype (%) [8]: 50% | Population Mitotic Cells (%) [8]: 6% | Population Normal (%) [8]: 92% | Population Pyknosed Nuclei (%) [8]: 72% | Population Tubulin-Different-Phenotype (%) [8]: 50% | Total Cell Count [8]: 63 | Population Apoptotic (%) [9]: 64% | Population Fragmented Nuclei (%) [9]: 37% | Population Healthy Nuclei (%) [9]: 33% | Population Hoechst High Intensity Objects (%) [9]: 20% | Population Membrane Permeable-Phenotype (%) [9]: 37% | Population Mitochondria Different-Phenotype (%) [9]: 37% | Population Mitotic Cells (%) [9]: 35% | Population Normal (%) [9]: 80% | Population Pyknosed Nuclei (%) [9]: 29% | Population Tubulin-Different-Phenotype (%) [9]: 56% | Total Cell Count [9]: 60 | Population Apoptotic (%) [10]: 75% | Population Fragmented Nuclei (%) [10]: 41% | Population Healthy Nuclei (%) [10]: 54% | Population Hoechst High Intensity Objects (%) [10]: 17% | Population Membrane Permeable-Phenotype (%) [10]: 22% | Population Mitochondria Different-Phenotype (%) [10]: 9% | Population Mitotic Cells (%) [10]: 25% | Population Normal (%) [10]: 82% | Population Pyknosed Nuclei (%) [10]: 4% | Population Tubulin-Different-Phenotype (%) [10]: 62% | Total Cell Count [10]: 117 | Population Apoptotic (%) [11]: 56% | Population Fragmented Nuclei (%) [11]: 45% | Population Healthy Nuclei (%) [11]: 28% | Population Hoechst High Intensity Objects (%) [11]: 39% | Population Membrane Permeable-Phenotype (%) [11]: 37% | Population Mitochondria Different-Phenotype (%) [11]: 7% | Population Mitotic Cells (%) [11]: 44% | Population Normal (%) [11]: 60% | Population Pyknosed Nuclei (%) [11]: 26% | Population Tubulin-Different-Phenotype (%) [11]: 81% | Total Cell Count [11]: 157 | Population Apoptotic (%) [12]: 93% | Population Fragmented Nuclei (%) [12]: 39% | Population Healthy Nuclei (%) [12]: 43% | Population Hoechst High Intensity Objects (%) [12]: 31% | Population Membrane Permeable-Phenotype (%) [12]: 12% | Population Mitochondria Different-Phenotype (%) [12]: 82% | Population Mitotic Cells (%) [12]: 6% | Population Normal (%) [12]: 68% | Population Pyknosed Nuclei (%) [12]: 16% | Population Tubulin-Different-Phenotype (%) [12]: 92% | Total Cell Count [12]: 129
